ChEMBL document CHEMBL2029267, “Rapid assembly of a library of lipophilic iminosugars via the thiol-ene reaction yields promising pharmacological chaperones for the treatment of Gaucher disease” (J Med Chem, 2012)
Where a chain is given by its changes, count along the chain named. Active and inactive are the calls of the source. The rule behind the calls is not given here.

Legend:
Homo sapiens [1] = species on record: Homo sapiens; test: Activation of intracellular glucocerebrosidase p.L444P mutant in gaucher patient fibroblast using 4-methylumbelliferyl beta-D-glucopyranoside as substrate assessed as concentration at which 50% of maximum increase in activity
[2] = system: T1, Lysosomal acid glucosylceramidase (Homo sapiens), P04062 [N409S]; test: Activation of intracellular glucocerebrosidase p.N370S mutant in gaucher patient fibroblast using 4-methylumbelliferyl beta-D-glucopyranoside as substrate assessed as concentration at which 50% of maximum increase in activity
T1 sequence (whole entry): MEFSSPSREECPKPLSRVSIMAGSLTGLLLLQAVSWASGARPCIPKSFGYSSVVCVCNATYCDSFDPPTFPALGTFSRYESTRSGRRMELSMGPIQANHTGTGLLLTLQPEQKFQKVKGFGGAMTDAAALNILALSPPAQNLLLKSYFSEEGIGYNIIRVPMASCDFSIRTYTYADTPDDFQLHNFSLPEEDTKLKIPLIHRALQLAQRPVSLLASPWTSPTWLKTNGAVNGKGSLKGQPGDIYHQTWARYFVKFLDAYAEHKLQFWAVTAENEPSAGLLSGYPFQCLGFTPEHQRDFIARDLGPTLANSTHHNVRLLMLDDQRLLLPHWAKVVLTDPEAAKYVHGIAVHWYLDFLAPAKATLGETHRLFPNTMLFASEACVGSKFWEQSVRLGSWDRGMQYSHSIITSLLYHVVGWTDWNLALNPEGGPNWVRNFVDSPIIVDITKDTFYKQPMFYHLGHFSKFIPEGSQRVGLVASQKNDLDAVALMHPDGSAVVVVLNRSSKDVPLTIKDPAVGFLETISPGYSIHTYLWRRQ

Homo sapiens [3] = species on record: Homo sapiens; test: Inhibition of human lysosomal alpha-galactosidase using 4-methylumbelliferyl alpha-D-galactopyranoside as substrate at 200 uM by fluorimetric analysis
Procedure, shortened: (§1)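 Enzyme source was a lysosomal-enzyme-enriched ConA-bound human placental fraction, run in 100 mM citrate–phosphate pH 4.5 with 0.025% human serum albumin at 37 °C. Compound was tested at 200 μM in triplicate. An equal volume of 4-MU substrate was added: α-Glc 3.0 mM (α-glucosidase), α-Gal 1.0 mM (α-galactosidase), β-Gal 0.5 mM (β-galactosidase). Reactions were stopped with 4-fold excess 100 mM aminomethylpropanol and fluorescence read at 365/460 nm.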

Homo sapiens [4] = species on record: Homo sapiens; test: Activation of intracellular glucocerebrosidase p.L444P mutant in gaucher patient fibroblast using 4-methylumbelliferyl beta-D-glucopyranoside as substrate relative to control
[5] = biological target: T2, Beta-galactosidase (Homo sapiens) (UniProt P16278); test: Inhibition of human lysosomal beta-galactosidase using 4-methylumbelliferyl beta-Dgalactopyranoside as substrate at 200 uM by fluorimetric analysis
T2 sequence (whole entry): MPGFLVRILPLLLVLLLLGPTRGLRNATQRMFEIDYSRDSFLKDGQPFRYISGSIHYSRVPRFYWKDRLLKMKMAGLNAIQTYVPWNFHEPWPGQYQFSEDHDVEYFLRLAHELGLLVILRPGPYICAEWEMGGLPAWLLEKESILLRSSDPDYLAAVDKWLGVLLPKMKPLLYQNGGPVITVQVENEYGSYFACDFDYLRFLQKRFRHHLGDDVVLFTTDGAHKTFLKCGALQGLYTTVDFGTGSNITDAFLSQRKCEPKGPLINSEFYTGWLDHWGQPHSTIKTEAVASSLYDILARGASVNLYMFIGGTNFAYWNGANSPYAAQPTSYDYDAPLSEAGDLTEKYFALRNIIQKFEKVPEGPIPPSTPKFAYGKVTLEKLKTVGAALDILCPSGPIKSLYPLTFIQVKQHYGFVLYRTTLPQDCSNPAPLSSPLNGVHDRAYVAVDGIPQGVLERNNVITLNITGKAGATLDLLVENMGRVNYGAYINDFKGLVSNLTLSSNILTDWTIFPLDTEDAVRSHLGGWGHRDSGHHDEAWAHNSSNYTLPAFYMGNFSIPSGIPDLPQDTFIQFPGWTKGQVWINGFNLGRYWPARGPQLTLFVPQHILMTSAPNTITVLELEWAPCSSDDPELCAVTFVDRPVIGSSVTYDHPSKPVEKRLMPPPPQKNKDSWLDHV
Procedure, shortened: as §1

[6] = biological target: T3, Lysosomal acid glucosylceramidase (Homo sapiens) (UniProt P04062); test: Thermal denaturation of human glucocerebrosidase by differential scanning fluorimetry assessed as change in melting temperature at 100 uM and pH 7
T3 sequence (whole entry): T1 sequence (whole entry) with S409N

[7] = system: T1, Lysosomal acid glucosylceramidase (Homo sapiens), P04062 [N409S]; test: Activation of intracellular glucocerebrosidase p.N370S mutant in gaucher patient fibroblast using 4-methylumbelliferyl beta-D-glucopyranoside as substrate relative to control
[8] = biological target: Lysosomal alpha-glucosidase (Homo sapiens) (UniProt P10253); test: Inhibition of human lysosomal alpha-glucosidase using 4-methylumbelliferyl alpha-D-glucopyranoside as substrate at 200 uM by fluorimetric analysis
Procedure, shortened: as §1

[9] = Cytotoxicity against gaucher patient fibroblast assessed as decrease in cell viability at 100 uM after 5 days by alamar blue assay; type: cell-based; conditions: human, 120 h
Procedure, shortened: (§2)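 Viability of GD patient fibroblasts grown with compound at 10, 33 and 100 μM was read by a resazurin-based spectrophotometric assay.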

[10] = biological target: T4, Lysosomal acid glucosylceramidase (Homo sapiens, UniProt P04062); test: Competitive inhibition of wild type human glucocerebrosidase using 4-methylumbelliferyl beta-D-glucopyranoside as substrate after 15 mins by Dixon and Line-Weaver Burk plot analysis […]
T4 sequence (P04062 whole entry): T1 sequence (whole entry) with S409N

[11] = biological target: T5, Cytosolic beta-glucosidase (Homo sapiens, UniProt Q9H227); test: Inhibition of human cytosolic beta-glucosidase using 4-methylumbelliferyl beta-D-glucopyranoside as substrate after 15 mins by fluorimetric analysis
T5 sequence (Q9H227 whole entry): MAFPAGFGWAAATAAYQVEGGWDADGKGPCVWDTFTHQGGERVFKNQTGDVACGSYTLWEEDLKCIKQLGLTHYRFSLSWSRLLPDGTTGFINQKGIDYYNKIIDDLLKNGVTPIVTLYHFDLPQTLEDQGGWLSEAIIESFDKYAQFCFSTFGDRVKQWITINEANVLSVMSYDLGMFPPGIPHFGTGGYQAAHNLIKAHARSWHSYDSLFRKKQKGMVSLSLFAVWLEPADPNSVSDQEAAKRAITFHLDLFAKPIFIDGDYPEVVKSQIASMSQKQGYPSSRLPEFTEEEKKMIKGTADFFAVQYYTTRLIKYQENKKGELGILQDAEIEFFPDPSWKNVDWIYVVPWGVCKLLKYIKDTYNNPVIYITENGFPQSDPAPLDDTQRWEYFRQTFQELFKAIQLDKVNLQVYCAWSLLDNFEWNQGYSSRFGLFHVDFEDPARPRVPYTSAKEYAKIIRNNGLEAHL
Procedure, shortened: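 Purified human cytosolic neutral β-glucosidase was preincubated 15 min at room temperature with a 3-fold compound dilution series. An equal volume of 10 mM 4-MU β-D-glucoside in 100 mM citrate–phosphate pH 7.0 was added, then incubated 30 min at 37 °C. The reaction was stopped with 4-fold excess 100 mM 2-amino-2-methylpropanol and read at ex 365/em 460 nm. IC50 came from nonlinear fitting.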

[12] = Cytotoxicity against gaucher patient fibroblast assessed as decrease in cell viability at 10 uM after 5 days by alamar blue assay; type: cell-based; conditions: human, 120 h
Procedure, shortened: as §2

Homo sapiens [13] = species on record: Homo sapiens; test: Activation of beta-N-acetyl hexosaminidase in gaucher patient fibroblast using 4-methylumbelliferyl N-acetyl-beta-D-glucosaminide as substrate
Procedure, shortened: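 Patient fibroblasts (GD, homozygous mutant GBA) grown in α-MEM with 10% FCS at 37 °C, CO2, with compound for 5 days. Lysates prepared in pH 5.5 citrate–phosphate with Triton X-100 and taurocholate. Lysosomal β-N-acetyl hexosaminidase activity read with fluorogenic 4-MU N-acetyl-β-D-glucosaminide at each compound concentration.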

Activity (Homo sapiens [1]) [nM]	Activity [2] [nM]	inhibition (Homo sapiens [3])	fold change (FC) (Homo sapiens [4])	inhibition [5]	deltaTm [6] [K]	fold change (FC) [7]	inhibition [8]	Ki [10] [nM]	IC50 [11] [nM]	inhibition (Homo sapiens [13])	SMILES	Activity [9]	Activity [12]
0.6	2.7	inactive	1.3	inactive	15	2.1	inactive	1.8			CCCCCCSCC[C@H]1NC[C@@H](O)[C@H](O)[C@H]1O.Cl	Toxic	
0.6	1	inactive	1.2	inactive	20	1.6	inactive	0.4	2000	Active	CCCCCCCCSCC[C@H]1NC[C@@H](O)[C@H](O)[C@H]1O.Cl		Toxic
